Experiments:
Format in all cases: functional, cell-based
[1] = Cytotoxicity against human H460 cells after 72 hrs by MTT assay; conditions: NCI-H460, 72 h
In short: (§1)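 Cells suspended in MEM medium, plated and incubated 24 h at 37 °C in 5% CO₂, then exposed to compounds at indicated final concentrations for 72 h. IC₅₀ from averages of three determinations, relative to DMSO vehicle control.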

[2] = system: MDA-MB-231; assay: Cytotoxicity against human MDA-MB-231 cells after 72 hrs by MTT assay; conditions: MDA-MB-231, 72 h; in short: as §1
[3] = Cytotoxicity against human MKN45 cells after 72 hrs by MTT assay; conditions: MKN-45, 72 h; in short: as §1
[4] = system: HT-29; assay: Cytotoxicity against human HT-29 cells after 72 hrs by MTT assay; conditions: HT-29, 72 h; in short: as §1

## CCN(CC)CCCNc1nc(-c2ccc(NC(=O)Nc3ccccc3Cl)cc2)nc2c(Cl)c(Cl)sc12
[1]
  IC50: 330 nM
[2]
  IC50: 970 nM
[3]
  IC50: 1450 nM
[4]
  IC50: 410 nM

## CN(C)CCCNc1nc(-c2ccc(NC(=O)Nc3ccccc3F)cc2)nc2ccsc12
[1]
  IC50: 530 nM
[2]
  IC50: 660 nM
[3]
  IC50: 730 nM
[4]
  IC50: 470 nM

## CCN(CC)CCNc1nc(-c2ccc(NC(=O)Nc3ccccc3Cl)cc2)nc2c(Cl)c(Cl)sc12
[1]
  IC50: 460 nM
[2]
  IC50: 1410 nM
[3]
  IC50: 1130 nM
[4]
  IC50: 550 nM

## CCN(CC)CCNc1nc(-c2ccc(NC(=O)Nc3ccccc3Cl)cc2)nc2ccsc12
[1]
  IC50: 320 nM
[2]
  IC50: 680 nM
[3]
  IC50: 750 nM
[4]
  IC50: 620 nM

## CN(C)CCNc1nc(-c2ccc(NC(=O)Nc3ccccc3Cl)cc2)nc2ccsc12
[1]
  IC50: 230 nM
[2]
  IC50: 550 nM
[3]
  IC50: 850 nM
[4]
  IC50: 310 nM

## CCN(CC)CCCNc1nc(-c2ccc(NC(=O)Nc3ccccc3)cc2)nc2ccsc12
[1]
  IC50: 680 nM
[2]
  IC50: 1230 nM
[3]
  IC50: 980 nM
[4]
  IC50: 730 nM

## CCN(CC)CCNc1nc(-c2ccc(NC(=O)Nc3ccccc3F)cc2)nc2ccsc12
[1]
  IC50: 430 nM
[2]
  IC50: 580 nM
[3]
  IC50: 1040 nM
[4]
  IC50: 610 nM

## CCN(CC)CCCNc1nc(-c2ccc(NC(=O)Nc3ccc(Cl)cc3Cl)cc2)nc2c(Cl)c(Cl)sc12
[1]
  IC50: 1170 nM
[2]
  IC50: 3940 nM
[3]
  IC50: 5720 nM
[4]
  IC50: 1230 nM

## CN(C)CCNc1nc(-c2ccc(NC(=O)Nc3ccc(F)cc3)cc2)nc2c(Cl)c(Cl)sc12
[1]
  IC50: 590 nM
[2]
  IC50: 1240 nM
[3]
  IC50: 1350 nM
[4]
  IC50: 890 nM

## CCN(CC)CCNc1nc(-c2ccc(NC(=O)Nc3ccc(C)cc3)cc2)nc2c(Cl)c(Cl)sc12
[1]
  IC50: 840 nM
[2]
  IC50: 2010 nM
[3]
  IC50: 1450 nM
[4]
  IC50: 950 nM

## CCN(CC)CCNc1nc(-c2ccc(NC(=O)Nc3ccc(Cl)cc3)cc2)nc2c(Cl)c(Cl)sc12
[1]
  IC50: 320 nM
[2]
  IC50: 750 nM
[3]
  IC50: 890 nM
[4]
  IC50: 430 nM

## CCN(CC)CCCNc1nc(-c2ccc(NC(=O)Nc3ccc(Cl)cc3)cc2)nc2c(Cl)c(Cl)sc12
[1]
  IC50: 270 nM
[2]
  IC50: 660 nM
[3]
  IC50: 720 nM
[4]
  IC50: 250 nM

## CS(=O)(=O)N1CCN(Cc2cc3nc(-c4cccc5[nH]ncc45)nc(N4CCOCC4)c3s2)CC1 [PICTILISIB]
[3]
  IC50: 600 nM

## CN(C)CCCNc1nc(-c2ccc(NC(=O)Nc3ccccc3Cl)cc2)nc2c(Cl)c(Cl)sc12
[1]
  IC50: 490 nM
[2]
  IC50: 1560 nM
[3]
  IC50: 1330 nM
[4]
  IC50: 820 nM

## CN(C)CCNc1nc(-c2ccc(NC(=O)Nc3ccc(Cl)cc3)cc2)nc2c(Cl)c(Cl)sc12
[1]
  IC50: 300 nM
[2]
  IC50: 870 nM
[3]
  IC50: 910 nM
[4]
  IC50: 460 nM

## CCN(CC)CCNc1nc(-c2ccc(NC(=O)Nc3ccc(Cl)cc3Cl)cc2)nc2c(Cl)c(Cl)sc12
[1]
  IC50: 1300 nM
[2]
  IC50: 1920 nM
[3]
  IC50: 1770 nM
[4]
  IC50: 1140 nM

## CN(C)CCCNc1nc(-c2ccc(NC(=O)Nc3ccc(F)cc3)cc2)nc2c(Cl)c(Cl)sc12
[1]
  IC50: 650 nM
[2]
  IC50: 980 nM
[3]
  IC50: 1120 nM
[4]
  IC50: 430 nM

## CN(C)CCCNc1nc(-c2ccc(NC(=O)Nc3ccc(Cl)cc3Cl)cc2)nc2ccsc12
[1]
  IC50: 1020 nM
[2]
  IC50: 1860 nM
[3]
  IC50: 2270 nM
[4]
  IC50: 1860 nM

## CCN(CC)CCCNc1nc(-c2ccc(NC(=O)Nc3ccc(C)cc3)cc2)nc2c(Cl)c(Cl)sc12
[1]
  IC50: 1240 nM
[2]
  IC50: 3040 nM
[3]
  IC50: 3320 nM
[4]
  IC50: 890 nM

## CN(C)CCCNc1nc(-c2ccc(NC(=O)Nc3ccccc3Cl)cc2)nc2ccsc12
[1]
  IC50: 430 nM
[2]
  IC50: 590 nM
[3]
  IC50: 690 nM
[4]
  IC50: 390 nM

## CN(C)CCCNc1nc(-c2ccc(NC(=O)Nc3ccc(Cl)cc3)cc2)nc2c(Cl)c(Cl)sc12
[1]
  IC50: 230 nM
[2]
  IC50: 1160 nM
[3]
  IC50: 1530 nM
[4]
  IC50: 330 nM

## CN(C)CCNc1nc(-c2ccc(NC(=O)Nc3ccccc3)cc2)nc2ccsc12
[1]
  IC50: 640 nM
[2]
  IC50: 1310 nM
[3]
  IC50: 1120 nM
[4]
  IC50: 620 nM

## CN(C)CCNc1nc(-c2ccc(NC(=O)Nc3ccccc3Cl)cc2)nc2c(Cl)c(Cl)sc12
[1]
  IC50: 440 nM
[2]
  IC50: 1350 nM
[3]
  IC50: 1170 nM
[4]
  IC50: 570 nM

## CN(C)CCNc1nc(-c2ccc(NC(=O)Nc3ccc(Cl)cc3Cl)cc2)nc2c(Cl)c(Cl)sc12
[1]
  IC50: 1520 nM
[2]
  IC50: 3500 nM
[3]
  IC50: 3460 nM
[4]
  IC50: 1280 nM

## CN(C)CCCNc1nc(-c2ccc(NC(=O)Nc3ccc(Cl)cc3Cl)cc2)nc2c(Cl)c(Cl)sc12
[1]
  IC50: 980 nM
[2]
  IC50: 3490 nM
[3]
  IC50: 2560 nM
[4]
  IC50: 1320 nM

## CN(C)CCNc1nc(-c2ccc(NC(=O)Nc3ccc(Cl)cc3Cl)cc2)nc2ccsc12
[1]
  IC50: 1650 nM
[2]
  IC50: 2450 nM
[3]
  IC50: 2360 nM
[4]
  IC50: 1320 nM

## CCN(CC)CCCNc1nc(-c2ccc(NC(=O)Nc3ccc(F)cc3)cc2)nc2ccsc12
[1]
  IC50: 290 nM
[2]
  IC50: 530 nM
[3]
  IC50: 470 nM
[4]
  IC50: 340 nM

## CCN(CC)CCNc1nc(-c2ccc(NC(=O)Nc3ccc(Cl)cc3)cc2)nc2ccsc12
[1]
  IC50: 190 nM
[2]
  IC50: 550 nM
[3]
  IC50: 370 nM
[4]
  IC50: 150 nM

## CN(C)CCNc1nc(-c2ccc(NC(=O)Nc3ccccc3F)cc2)nc2ccsc12
[1]
  IC50: 410 nM
[2]
  IC50: 600 nM
[3]
  IC50: 530 nM
[4]
  IC50: 510 nM

## CCN(CC)CCCNc1nc(-c2ccc(NC(=O)Nc3ccc(C)cc3)cc2)nc2ccsc12
[1]
  IC50: 1240 nM
[2]
  IC50: 1980 nM
[3]
  IC50: 1760 nM
[4]
  IC50: 1620 nM

## CCN(CC)CCCNc1nc(-c2ccc(NC(=O)Nc3ccc(F)cc3)cc2)nc2c(Cl)c(Cl)sc12
[1]
  IC50: 450 nM
[2]
  IC50: 1630 nM
[3]
  IC50: 1700 nM
[4]
  IC50: 350 nM

## CCN(CC)CCCNc1nc(-c2ccc(NC(=O)Nc3ccccc3Cl)cc2)nc2ccsc12
[1]
  IC50: 200 nM
[2]
  IC50: 500 nM
[3]
  IC50: 390 nM
[4]
  IC50: 340 nM

## CCN(CC)CCNc1nc(-c2ccc(NC(=O)Nc3ccc(F)cc3)cc2)nc2c(Cl)c(Cl)sc12
[1]
  IC50: 500 nM
[2]
  IC50: 1130 nM
[3]
  IC50: 1370 nM
[4]
  IC50: 650 nM

## Cc1ccc(NC(=O)Nc2ccc(-c3nc(NCCN(C)C)c4sccc4n3)cc2)cc1
[1]
  IC50: 1880 nM
[2]
  IC50: 2180 nM
[3]
  IC50: 2380 nM
[4]
  IC50: 2150 nM

## CN(C)CCNc1nc(-c2ccc(NC(=O)Nc3ccc(Cl)cc3)cc2)nc2ccsc12
[1]
  IC50: 130 nM
[2]
  IC50: 310 nM
[3]
  IC50: 250 nM
[4]
  IC50: 95 nM

## CN(C)CCNc1nc(-c2ccc(NC(=O)Nc3ccc(F)cc3)cc2)nc2ccsc12
[1]
  IC50: 390 nM
[2]
  IC50: 540 nM
[3]
  IC50: 330 nM
[4]
  IC50: 350 nM

## CCN(CC)CCCNc1nc(-c2ccc(NC(=O)Nc3ccccc3F)cc2)nc2ccsc12
[1]
  IC50: 370 nM
[2]
  IC50: 860 nM
[3]
  IC50: 580 nM
[4]
  IC50: 550 nM

## Cc1ccc(NC(=O)Nc2ccc(-c3nc(NCCCN(C)C)c4sc(Cl)c(Cl)c4n3)cc2)cc1
[1]
  IC50: 1110 nM
[2]
  IC50: 4980 nM
[3]
  IC50: 3700 nM
[4]
  IC50: 1320 nM

## CCN(CC)CCNc1nc(-c2ccc(NC(=O)Nc3ccc(Cl)cc3Cl)cc2)nc2ccsc12
[1]
  IC50: 1890 nM
[2]
  IC50: 2480 nM
[3]
  IC50: 1520 nM
[4]
  IC50: 1940 nM

## CCN(CC)CCCNc1nc(-c2ccc(NC(=O)Nc3ccccc3)cc2)nc2c(Cl)c(Cl)sc12
[1]
  IC50: 850 nM
[2]
  IC50: 1780 nM
[3]
  IC50: 1640 nM
[4]
  IC50: 820 nM

— ChEMBL document CHEMBL3352345, “Design, synthesis and biological evaluation of novel thieno[3,2-d]pyrimidine derivatives containing diaryl urea moiety as potent antitumor agents” (Eur J Med Chem, 2014)
